Source: ChEMBL document CHEMBL3769316, “Discovery of novel heteroarylmethylcarbamodithioates as potent anticancer agents: Synthesis, structure-activity relationship analysis and biological evaluation” (Eur J Med Chem, 2016)
The source made the active and inactive calls. No cut-off for these calls is given here.

Columns and labels:
PC-3 [1] = assay: Induction of mitotic arrest in human PC3 cells assessed as increase in supernumerary centrosome formation at 2 uM after 6 hrs using DAPI staining by immunofluorescence-based laser scanning confocal microscopy; assay type: functional, cell-based
Method in brief: (§1)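 PC-3 cells on confocal dishes were exposed 6 h to compound (2 µM) or taxol (40 nM), then fixed in 4% paraformaldehyde overnight at 4 °C and blocked. They were stained overnight at 4 °C with anti-β-tubulin and anti-γ-tubulin (1:100 each), then 1 h with Alexa Fluor 488/647 secondaries, and co-stained for DNA. Spindles and centrosomes were imaged by confocal microscopy.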

[2] = Cytotoxicity against human SW620 cells after 72 hrs by alamar blue assay; assay type: functional, cell-based; settings: SW-620, 72 h
Method in brief: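 SW620 cells were kept at 37 °C in 100% air in Leibovitz's L-15 with 10% FBS, penicillin and streptomycin. After overnight seeding, cells were given at least five concentrations for 72 h. Cells were then incubated 2-4 h with 10% Alamar blue, and fluorescence was read at ex 530/em 590 nm. IC50 was interpolated from the dose-response curves.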

PC-3 [3] = assay: Induction of mitotic arrest in human PC3 cells assessed as increase in histone H3 phosphorylation at Ser10 at 0.5 to 4 uM after 24 hrs by Western blot method; assay type: functional, cell-based
Method in brief: (§2)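 PC-3 cells were treated 24 h with compound (0.5-4 µM) or taxol (40 nM) as positive control, then lysed in RIPA with PMSF and protease inhibitors. Lysates were run on SDS-PAGE and transferred to PVDF, which was blocked with 5% milk for 1 h. Membranes were probed overnight at 4 °C for MPM-2 (1:1000), phospho-H3 (1:600) or β-actin (1:1000), followed by HRP secondary and chemiluminescence.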

MDA-MB-468 = assay: Cytotoxicity against human MDA-MB-468 cells after 72 hrs by alamar blue assay; assay type: functional, cell-based; settings: MDA-MB-468, 72 h
Method in brief: (§3)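 Cells seeded and cultured overnight, then exposed to compound at varying concentrations for 72 h. Cells were then incubated 2-4 h in medium containing 10% Alamar blue, and fluorescence was read at ex 530/em 590 nm. Dose-response curves used at least five concentrations, and IC50 (50% growth inhibition) was taken from these curves. Culture was at 37 °C.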

SK-BR-3 = assay: Cytotoxicity against human SK-BR-3 cells after 72 hrs by alamar blue assay; assay type: functional, cell-based; settings: SK-BR-3, 72 h; method in brief: as §3
Bel-7402 [4] = assay: Induction of cell cycle arrest in human Bel7402 cells assessed as accumulation at S phase at 2 uM after 24 hrs by propidium iodide staining-based flow cytometry (reference value: 47.24%); assay type: functional
[5] = Cytotoxicity against human COLO205 cells after 72 hrs by alamar blue assay; assay type: functional, cell-based; settings: COLO 205, 72 h; method in brief: as §3
NCI-H1299 = assay: Cytotoxicity against human NCI-H1299 cells after 72 hrs by alamar blue assay; assay type: functional, cell-based; settings: NCI-H1299, 72 h; method in brief: as §3
PC-3 [6] = assay: Induction of cell cycle arrest in human PC3 cells assessed as accumulation at S phase at 2 uM after 24 hrs by propidium iodide staining-based flow cytometry (reference value: 37.86%); assay type: functional
[7] = Cytotoxicity against human DU145 cells after 72 hrs by alamar blue assay; assay type: functional, cell-based; settings: DU-145, 72 h; method in brief: as §3
PC-3 [8] = assay: Induction of apoptosis in human PC3 cells assessed as chromatin condensation at 0.5 to 2 uM after 48 hrs by Hoechst 33342 staining-based fluorescence microscopy; assay type: functional, cell-based
Method in brief: (§4)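 Cells were treated with graded concentrations for 48 h, washed with PBS and fixed in 4% paraformaldehyde for 15 min. They were then stained with Hoechst 33342 (10 µg/ml in PBS) for 10 min at room temperature. Nuclear morphology and chromatin condensation were imaged by fluorescence microscopy under UV illumination.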

Bel-7402 [9] = assay: Induction of apoptosis in human Bel7402 cells assessed as increase in early apoptotic cells after 48 hrs by annexin V-FITC/propidium iodide staining-based flow cytometry; assay type: functional, cell-based
Method in brief: (§5)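 After 48 h exposure to graded concentrations, both floating and adherent cells were collected into binding buffer. They were stained with Annexin V-FITC plus PI for 15 min in the dark and analysed immediately by flow cytometry. Annexin V+/PI− cells were counted as early apoptotic and Annexin V+/PI+ cells as late apoptotic.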

PC-3 [10] = assay: Induction of mitotic arrest in human PC3 cells assessed as increase in MPM-2 level at 0.5 to 4 uM after 24 hrs by Western blot method; assay type: functional, cell-based; method in brief: as §2
PC-3 [11] = assay: Induction of cell cycle arrest in human PC3 cells assessed as accumulation at G0/G1 phase at 2 uM after 24 hrs by propidium iodide staining-based flow cytometry (reference value: 42.23%); assay type: functional
Bel-7402 [12] = assay: Induction of apoptosis in human Bel7402 cells assessed as chromatin condensation at 1 to 4 uM after 48 hrs by Hoechst 33342 staining-based fluorescence microscopy; assay type: functional, cell-based; method in brief: as §4
[13] = Cytotoxicity against HEK293T cells after 72 hrs by alamar blue assay; assay type: cell-based; settings: Homo sapiens, HEK-293T
[14] = Cytotoxicity against human Bel7402 cells after 72 hrs by alamar blue assay; assay type: functional, cell-based; settings: Bel-7402, 72 h; method in brief: as §3
NCI-H460 = assay: Cytotoxicity against human NCI-H460 cells after 72 hrs by alamar blue assay; assay type: functional, cell-based; settings: NCI-H460, 72 h; method in brief: as §3
PC-3 [15] = assay: Induction of apoptosis in human PC3 cells assessed as increase in early apoptotic cells after 48 hrs by annexin V-FITC/propidium iodide staining-based flow cytometry; assay type: functional, cell-based; method in brief: as §5
PC-3 [16] = assay: Induction of cell cycle arrest in human PC3 cells assessed as accumulation at G2/M phase at 2 uM after 24 hrs by propidium iodide staining-based flow cytometry (reference value: 19.9%); assay type: functional
[17] = Cytotoxicity against human PC3 cells after 72 hrs by alamar blue assay; assay type: functional, cell-based; settings: PC-3, 72 h
Method in brief: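 PC-3 cells were grown at 37 °C, 5% CO₂ in F-12K with 10% FBS, penicillin and streptomycin. They were seeded overnight and treated with at least five concentrations for 72 h. Alamar blue (10% in medium) was added for 2-4 h, and fluorescence was read at 530/590 nm. IC50 was taken from the dose-response curves.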

PC-3 [18] = assay: Induction of apoptosis in human PC3 cells assessed as increase in late apoptotic cells after 48 hrs by annexin V-FITC/propidium iodide staining-based flow cytometry; assay type: functional, cell-based; method in brief: as §5
Bel-7402 [19] = assay: Induction of cell cycle arrest in human Bel7402 cells assessed as accumulation at G0/G1 phase at 2 uM after 24 hrs by propidium iodide staining-based flow cytometry (reference value: 36.76%); assay type: functional
NCI-H522 = assay: Cytotoxicity against human NCI-H522 cells after 72 hrs by alamar blue assay; assay type: functional, cell-based; settings: NCI-H522, 72 h; method in brief: as §3
PC-3 [20] = assay: Induction of mitotic arrest in human PC3 cells assessed as increase in multipolar spindle formation at 2 uM after 6 hrs using DAPI staining by immunofluorescence-based laser scanning confocal microscopy; assay type: functional, cell-based; method in brief: as §1
[21] = Cytotoxicity against human HCT8 cells after 72 hrs by alamar blue assay; assay type: functional, cell-based; settings: HCT-8, 72 h; method in brief: as §3
Bel-7402 [22] = assay: Induction of apoptosis in human Bel7402 cells assessed as increase in late apoptotic cells after 48 hrs by annexin V-FITC/propidium iodide staining-based flow cytometry; assay type: functional, cell-based; method in brief: as §5
[23] = Cytotoxicity against human LO2 cells after 72 hrs by alamar blue assay; assay type: cell-based; settings: L02, 72 h; method in brief: as §3
Bel-7402 [24] = assay: Induction of cell cycle arrest in human Bel7402 cells assessed as accumulation at G2/M phase at 2 uM after 24 hrs by propidium iodide staining-based flow cytometry (reference value: 16%); assay type: functional
[25] = Cytotoxicity against human HCT116 cells after 72 hrs by alamar blue assay; assay type: functional, cell-based; settings: HCT-116, 72 h; method in brief: as §3

S=C(NCc1cccnc1)SCCc1nnc(-c2ccccc2)o1
Activity (PC-3 [1]): Active | IC50 [2]: 3.8 µM | Activity (PC-3 [3]): Active | IC50 (MDA-MB-468): 2.77 µM | IC50 (SK-BR-3): 0.58 µM | Activity (Bel-7402 [4]): 29.9% | IC50 [5]: 7.92 µM | IC50 (NCI-H1299): 1.89 µM | Activity (PC-3 [6]): 26.46% | IC50 [7]: 3.34 µM | Activity (PC-3 [8]): Active | Activity (Bel-7402 [9]): Dose-dependent effect | Activity (PC-3 [10]): Active | Activity (PC-3 [11]): 22.41% | Activity (Bel-7402 [12]): Active | IC50 [13]: 14.6 µM | IC50 [14]: 1.23 µM | IC50 (NCI-H460): 6.07 µM | Activity (PC-3 [15]): Dose-dependent effect | Activity (PC-3 [16]): 51.1% | IC50 [17]: 0.39 µM | Activity (PC-3 [18]): Dose-dependent effect | Activity (Bel-7402 [19]): 21.42% | IC50 (NCI-H522): 2.16 µM | Activity (PC-3 [20]): Active | IC50 [21]: 5.98 µM | Activity (Bel-7402 [22]): Dose-dependent effect | IC50 [23]: 9.67 µM | Activity (Bel-7402 [24]): 46.27% | IC50 [25]: 8.21 µM
